Experimental data reported in the M2OR odorant receptor database.

Test system: T1, OR5H1
T1 sequence (whole entry): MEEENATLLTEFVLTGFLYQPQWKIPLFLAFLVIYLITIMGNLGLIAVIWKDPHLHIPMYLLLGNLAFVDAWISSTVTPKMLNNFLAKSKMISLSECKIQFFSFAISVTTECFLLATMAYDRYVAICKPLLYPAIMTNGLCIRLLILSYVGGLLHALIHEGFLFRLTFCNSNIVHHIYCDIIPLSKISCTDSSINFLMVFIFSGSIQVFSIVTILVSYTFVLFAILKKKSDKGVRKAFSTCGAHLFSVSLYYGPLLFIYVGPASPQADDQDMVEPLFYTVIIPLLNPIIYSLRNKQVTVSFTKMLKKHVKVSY
Conditions: stereoisomer not certain
How it was run: (§1)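 Each receptor–molecule pair is labelled responsive or non-responsive (inactive) according to whether the original authors judged the measured signal statistically different from baseline. The data were taken from the main text and supplementary material of published papers and checked for typos and inconsistencies. Assay methods differed by source, with transient luciferase assays in mammalian cell lines being common.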
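Also: active if original authors judged signal statistically different from baseline.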

Row | Structure (SMILES) | odorant receptor agonist call
1 | CC1=C(O)C(=O)C(C)O1 (stereo unspecified) | inactive
2 | CC1=C(O)C(=O)OC1C (stereo unspecified) | inactive
3 | Cc1cnc(C)c(C)n1 | inactive
4 | CC1=NC(C)C(C)S1 (stereo unspecified) | inactive
5 | CCCC(S)CCOC(C)=O (stereo unspecified) | inactive
6 | CCC1OC(=O)C(O)=C1C (stereo unspecified) | inactive
7 | CCC1OC(C)=C(O)C1=O (stereo unspecified) | inactive

Test system: T2, OR5H2
T2 sequence (whole entry): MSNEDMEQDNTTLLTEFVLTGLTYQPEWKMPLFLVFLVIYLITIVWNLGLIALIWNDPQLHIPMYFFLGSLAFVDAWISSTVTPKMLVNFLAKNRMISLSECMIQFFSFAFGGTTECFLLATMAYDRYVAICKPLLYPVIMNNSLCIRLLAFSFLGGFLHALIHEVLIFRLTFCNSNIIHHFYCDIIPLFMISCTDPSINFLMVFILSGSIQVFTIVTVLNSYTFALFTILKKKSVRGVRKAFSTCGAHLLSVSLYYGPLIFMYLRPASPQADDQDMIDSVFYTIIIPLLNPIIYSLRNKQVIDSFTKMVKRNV
Conditions: stereoisomer not certain
How it was run: as §1

Row | Structure (SMILES) | odorant receptor agonist call
8 | CC1=C(O)C(=O)C(C)O1 (stereo unspecified) | inactive
9 | CC1CCCCCCCCCCCCC(=O)C1 (stereo unspecified) | inactive
10 | CCCCCC(S)C(C)CO (stereo unspecified) | inactive
11 | CCC(S)C(C)CO (stereo unspecified) | inactive
12 | CCCCCC(=O)C(C)C(C)=O (stereo unspecified) | inactive
13 | CC(CO)CS (stereo unspecified) | inactive
14 | CC(=O)c1c(C)c([N+](=O)[O-])c(C(C)(C)C)c([N+](=O)[O-])c1C | inactive
15 | CC1=C(O)C(=O)OC1C (stereo unspecified) | inactive
16 | CCCCCCC=CCCC=O | inactive
17 | Cc1cnc(C)c(C)n1 | inactive
18 | CC1=NC(C)C(C)S1 (stereo unspecified) | inactive
19 | CCCC(S)CCOC(C)=O (stereo unspecified) | inactive
20 | CCC1OC(=O)C(O)=C1C (stereo unspecified) | inactive
21 | CCC1OC(C)=C(O)C1=O (stereo unspecified) | inactive
22 | CCCCC(S)C(C)CO (stereo unspecified) | inactive

Target: T3, OR5H6 (Homo sapiens) (UniProt Q8NGV6)
T3 sequence (whole entry): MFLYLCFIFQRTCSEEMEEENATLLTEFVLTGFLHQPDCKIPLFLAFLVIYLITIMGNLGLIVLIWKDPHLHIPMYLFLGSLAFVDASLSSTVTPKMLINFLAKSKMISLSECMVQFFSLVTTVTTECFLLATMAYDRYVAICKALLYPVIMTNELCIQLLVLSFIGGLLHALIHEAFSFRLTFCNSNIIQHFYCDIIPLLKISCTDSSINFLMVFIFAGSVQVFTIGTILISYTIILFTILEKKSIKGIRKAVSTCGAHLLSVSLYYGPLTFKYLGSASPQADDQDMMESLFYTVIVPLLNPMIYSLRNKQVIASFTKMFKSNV
Conditions: stereoisomer not certain
How it was run: as §1

Row | Structure (SMILES) | odorant receptor agonist call
23 | CC1=C(O)C(=O)C(C)O1 (stereo unspecified) | inactive
24 | CC1CCCCCCCCCCCCC(=O)C1 (stereo unspecified) | inactive
25 | CCCCCC(S)C(C)CO (stereo unspecified) | inactive
26 | CCC(S)C(C)CO (stereo unspecified) | inactive
27 | CCCCCC(=O)C(C)C(C)=O (stereo unspecified) | inactive
28 | CC(CO)CS (stereo unspecified) | inactive
29 | CC(=O)c1c(C)c([N+](=O)[O-])c(C(C)(C)C)c([N+](=O)[O-])c1C | inactive
30 | CC1=C(O)C(=O)OC1C (stereo unspecified) | inactive
31 | CCCCCCC=CCCC=O | inactive
32 | Cc1cnc(C)c(C)n1 | inactive
33 | CC1=NC(C)C(C)S1 (stereo unspecified) | inactive
34 | CCCC(S)CCOC(C)=O (stereo unspecified) | inactive
35 | CCC1OC(=O)C(O)=C1C (stereo unspecified) | inactive
36 | CCC1OC(C)=C(O)C1=O (stereo unspecified) | inactive
37 | CCCCC(S)C(C)CO (stereo unspecified) | inactive

Target: T4, OR5I1 (Homo sapiens) (UniProt Q13606)
T4 sequence (whole entry): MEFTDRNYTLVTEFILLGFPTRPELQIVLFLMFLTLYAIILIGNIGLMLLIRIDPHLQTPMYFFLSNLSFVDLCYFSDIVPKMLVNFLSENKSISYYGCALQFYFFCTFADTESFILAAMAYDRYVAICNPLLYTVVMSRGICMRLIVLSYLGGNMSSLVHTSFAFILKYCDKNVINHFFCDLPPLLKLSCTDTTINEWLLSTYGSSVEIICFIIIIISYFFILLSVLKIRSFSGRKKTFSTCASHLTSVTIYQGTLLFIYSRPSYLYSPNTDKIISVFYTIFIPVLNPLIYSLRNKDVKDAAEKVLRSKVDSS
Conditions: stereoisomer not certain
How it was run: as §1

Row | Structure (SMILES) | odorant receptor agonist call
38 | CC1=C(O)C(=O)C(C)O1 (stereo unspecified) | inactive
39 | CC1CCCCCCCCCCCCC(=O)C1 (stereo unspecified) | inactive
40 | CC(=O)c1c(C)c([N+](=O)[O-])c(C(C)(C)C)c([N+](=O)[O-])c1C | inactive
41 | CC1=C(O)C(=O)OC1C (stereo unspecified) | inactive
42 | CCCCCCC=CCCC=O | inactive
43 | Cc1cnc(C)c(C)n1 | inactive
44 | CC1=NC(C)C(C)S1 (stereo unspecified) | inactive
45 | CCCC(S)CCOC(C)=O (stereo unspecified) | inactive
46 | CCC1OC(=O)C(O)=C1C (stereo unspecified) | inactive
47 | CCC1OC(C)=C(O)C1=O (stereo unspecified) | inactive

Target: T5, OR5J2 (Homo sapiens) (UniProt Q8NH18)
T5 sequence (whole entry): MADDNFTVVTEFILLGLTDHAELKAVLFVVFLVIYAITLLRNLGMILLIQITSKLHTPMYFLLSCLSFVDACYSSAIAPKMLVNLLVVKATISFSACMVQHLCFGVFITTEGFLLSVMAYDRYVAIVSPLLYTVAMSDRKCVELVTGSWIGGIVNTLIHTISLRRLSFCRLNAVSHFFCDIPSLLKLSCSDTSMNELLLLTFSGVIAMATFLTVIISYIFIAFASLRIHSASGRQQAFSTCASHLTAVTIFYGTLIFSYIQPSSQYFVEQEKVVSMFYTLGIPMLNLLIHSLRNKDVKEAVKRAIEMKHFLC
Conditions: stereoisomer not certain
How it was run: as §1

Row | Structure (SMILES) | odorant receptor agonist call
48 | CC1=C(O)C(=O)C(C)O1 (stereo unspecified) | inactive
49 | CC1CCCCCCCCCCCCC(=O)C1 (stereo unspecified) | inactive
50 | CCCCCC(S)C(C)CO (stereo unspecified) | inactive
51 | CCC(S)C(C)CO (stereo unspecified) | inactive
52 | CCCCCC(=O)C(C)C(C)=O (stereo unspecified) | inactive
53 | CC(CO)CS (stereo unspecified) | inactive
54 | CC(=O)c1c(C)c([N+](=O)[O-])c(C(C)(C)C)c([N+](=O)[O-])c1C | inactive
55 | CC1=C(O)C(=O)OC1C (stereo unspecified) | inactive
56 | CCCCCCC=CCCC=O | inactive
57 | Cc1cnc(C)c(C)n1 | inactive
58 | CC1=NC(C)C(C)S1 (stereo unspecified) | inactive
59 | CCCC(S)CCOC(C)=O (stereo unspecified) | inactive
60 | CCC1OC(=O)C(O)=C1C (stereo unspecified) | inactive
61 | CCC1OC(C)=C(O)C1=O (stereo unspecified) | inactive
